The text below walks through data of ChEMBL document CHEMBL4411279, “Synthesis of new chalcone-based homoserine lactones and their antiproliferative activity evaluation” (Eur J Med Chem, 2019).

A value given as a limit tells only on which side of the number the result lay.

Common to all, as to assay type: functional, cell-based
One experiment concerns DU-145. Description: Antiproliferative activity against human DU145 cells after 72 hrs by MTT assay. Conditions: DU-145, 72 h. An outline of the steps: (§1)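 Cells seeded 3,000/well, after 24 h medium replaced with compound at 64, 32, 16, 8, 4, 2, 1, 0.5 µM; 72 h exposure, MTT read-out at 570 nm; IC50 given as mean ± SD.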
The test system of a further experiment is MGC-803. In words: Antiproliferative activity against human MGC803 cells after 72 hrs by MTT assay. Conditions: MGC-803, 72 h. An outline of the steps:
as §1

Another experiment concerns PC-3. Description: Antiproliferative activity against human PC3 cells after 72 hrs by MTT assay. As to conditions: PC-3, 72 h. An outline of the steps: as §1
A further experiment concerns MCF7. In words: Antiproliferative activity against human MCF7 cells after 72 hrs by MTT assay. Conditions: MCF7, 72 h. An outline of the steps: as §1

As to `O=C1OCC[C@@H]1NC(=S)SCCOc1ccc(Cl)cc1`, the IC50 in the experiment with DU-145 was over 64 µM; in the experiment on MGC-803, 51.1 µM; in the experiment on PC-3, over 64 µM; in the experiment on MCF7 it was 50.5 µM.

As for `O=C(COc1ccc(C(=O)/C=C/c2cccc(Br)c2)cc1)N[C@H]1CCOC1=O`, the IC50 in the experiment with DU-145 is 9.8 µM; in the experiment with MGC-803 it was 11.9 µM; with PC-3, 7.89 µM; with MCF7 it was 28.3 µM.

Consider `O=C(COc1ccc(C(=O)/C=C/c2ccc(F)c(F)c2)cc1)N[C@H]1CCOC1=O`, for which the half-maximal inhibitory concentration (IC50) in the experiment on DU-145 was 19.8 µM; with MGC-803, over 64 µM; in the experiment with PC-3, 21.9 µM; in the experiment on MCF7, over 64 µM.

Turning to `O=C(COc1ccc(C(=O)/C=C/c2ccccc2)cc1)N[C@H]1CCOC1=O`, the IC50 is 48.3 µM with DU-145, over 64 µM in the experiment on MGC-803, 56.8 µM in the experiment on PC-3 and over 64 µM in the experiment with MCF7.

As for `O=C(CNc1ccc(Br)cc1)N[C@H]1CCOC1=O`, the IC50 in the experiment with DU-145, in the experiment on MGC-803, with PC-3 and in the experiment with MCF7 was over 64 µM throughout.

As for `O=C(CNc1ccccc1Cl)N[C@H]1CCOC1=O`, the IC50 in the experiment with DU-145, with MGC-803, with PC-3 and with MCF7 was over 64 µM throughout.

With `O=C(COc1ccc(C(=O)/C=C/c2ccc(Cl)cc2Cl)cc1)N[C@H]1CCOC1=O`, the IC50 is 8.61 µM with DU-145, 26.5 µM with MGC-803, 8.04 µM with PC-3 and 34.4 µM with MCF7.

As for `CCCCCCCCCCSC(=S)N[C@H]1CCOC1=O`, the IC50 in the experiment on DU-145, with MGC-803, in the experiment on PC-3 and in the experiment with MCF7 was over 64 µM throughout.

Regarding `O=C(CNc1ccc(F)cc1)N[C@H]1CCOC1=O`, the IC50 in the experiment on DU-145, in the experiment with MGC-803, in the experiment on PC-3 and in the experiment on MCF7 was over 64 µM throughout.

In the case of `O=C(COc1ccc(C(=O)/C=C/c2ccc(Br)cc2)cc1)N[C@H]1CCOC1=O`, the IC50 is 51.7 µM in the experiment on DU-145, 51 µM in the experiment on MGC-803, over 64 µM in the experiment with PC-3 and over 64 µM with MCF7.

As for `O=C1OCC[C@@H]1NC(=S)SCCOc1ccc([N+](=O)[O-])cc1`, the concentration for half-maximal inhibition (IC50) with DU-145 is 31 µM; in the experiment with MGC-803 it was over 100 µM; in the experiment on PC-3, 32.5 µM; with MCF7 it was over 64 µM.

For the compound `Cc1ccc(C(C)C)c(OCCSC(=S)N[C@H]2CCOC2=O)c1`, the IC50 in the experiment with DU-145 is over 64 µM; with MGC-803, 43.4 µM; in the experiment with PC-3, over 64 µM; in the experiment with MCF7, over 64 µM.

For `CC(=O)c1ccc(OCCSC(=S)N[C@H]2CCOC2=O)cc1`, the half-maximal inhibitory concentration (IC50) with DU-145 is 32.6 µM; in the experiment with MGC-803, over 64 µM; in the experiment with PC-3, 46.9 µM; in the experiment on MCF7, over 64 µM.

On to `O=C(CNc1ccc(Cl)cc1)N[C@H]1CCOC1=O`, for which the IC50 in the experiment with DU-145, in the experiment with MGC-803, in the experiment on PC-3 and in the experiment with MCF7 was over 64 µM each time.

In the case of `Cc1cc(Cl)ccc1NCC(=O)N[C@H]1CCOC1=O`, the IC50 in the experiment with DU-145, with MGC-803, in the experiment on PC-3 and with MCF7 was over 64 µM each time.

Regarding `O=C1OCC[C@@H]1NC(=S)SCCOc1cccc2ccccc12`, the IC50 in the experiment with DU-145, in the experiment with MGC-803, in the experiment on PC-3 and with MCF7 was over 64 µM each time.

In the case of `CCOc1ccccc1OCCSC(=S)N[C@H]1CCOC1=O`, the IC50 is 28.2 µM in the experiment with DU-145, over 64 µM in the experiment with MGC-803, 24.1 µM in the experiment with PC-3 and over 64 µM in the experiment on MCF7.

In the case of `O=C1OCC[C@@H]1NC(=S)SCCOc1ccccc1Cc1ccccc1`, the half-inhibitory concentration (IC50) with DU-145 is over 64 µM; with MGC-803 it was 32.3 µM; in the experiment with PC-3 it was over 64 µM; with MCF7, 39.5 µM.

As for `CC(C)c1ccc(/C=C/C(=O)c2ccc(OCC(=O)N[C@H]3CCOC3=O)cc2)cc1`, the IC50 in the experiment on DU-145 came out at 13.1 µM; in the experiment on MGC-803 it was 16.8 µM; with PC-3, 4.66 µM; with MCF7, 23.4 µM.
